Experimental data: ChEMBL document CHEMBL5316304, “Collaborative Virtual Screening Identifies a 2-Aryl-4-aminoquinazoline Series with Efficacy in an In Vivo Model of Trypanosoma cruzi Infection” (J Med Chem, 2023)
Values after ≈ are worked out from the molar mass of the structure shown.

How the values were obtained:
Trypanosoma cruzi = test: Antitrypanosomal activity against intracellular Trypanosoma cruzi infected in human U2OS cells assessed as parasite growth inhibition incubated for 72 hrs by confocal microscopy; assay type: functional, organism-based
[1] = Selectivity index, ratio of IC50 for human U2OS cells to IC50 for intracellular Trypanosoma cruzi infected in human U2OS cells; assay type: toxicity, cell-based; settings: for selectivity ratio: U2OS cells, read-out: Selectivity Index
In short: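 Host U2OS cell counts and intracellular parasite infection ratio were read from the same 72 h DRAQ5-stained confocal imaging assay. CC50 and EC50 came from 4-parameter logistic fits, and the selectivity index is their ratio.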

[2] = Intrinsic clearance in mouse liver microsomes at 1 uM incubated for 15 to 30 mins by LC/MS/MS analysis; assay type: ADME, Microsome; settings: time 15-30 min
[3] = Kinetic solubility of compound in aqueous buffer at pH 6.8 incubated for 16 to 24 hrs by HPLC analysis; assay type: physicochemical; settings: time 16-24 hrs, read-out: Kinetic_solubility
[4] = Intrinsic clearance in human liver microsomes at 1 uM incubated for 15 to 30 mins by LC/MS/MS analysis; assay type: ADME, Microsome; settings: time 15-30 min
[5] = Permeability of compound incubated for 3 hrs by PAMPA assay; assay type: ADME; settings: read-out: permeability

| Compound | IC50 (Trypanosoma cruzi; Trypanosoma cruzi, U2OS, 72 h) [nM] | selectivity ratio [1] | other results |
| --- | --- | --- | --- |
| Cn1ccnc1CNc1nc(-c2ccccn2)nc2ccccc12 | 3300 | 14 | – |
| c1ccc(C2CCN(c3nc(-c4ccccn4)nc4ccccc34)C2)cc1 (configuration not stated) | 280 | 9.7 | intrinsic clearance (CLint) [2]: > 500 µL/min/mg; solubility kinetic [3]: 0.7 µg/mL (≈ 1.99 µM) |
| c1ccc(-c2nc(N3CCc4cccnc4C3)c3ccccc3n2)nc1 | 7400 | 4.9 | – |
| CCC(C)Nc1nc(-c2ccccn2)nc2ccccc12 (configuration not stated) | 2100 | – | – |
| N#CC1CCCN(c2nc(-c3ccccn3)nc3ccccc23)C1 (configuration not stated) | 18000 | 2.7 | – |
| c1ccc(-c2nc(NCc3nc4ccccc4o3)c3ccccc3n2)nc1 | 2500 | 16 | – |
| OC1(c2ccccc2)CCN(c2nc(-c3ccccn3)nc3ccccc23)C1 (configuration not stated) | 35000 | 2.8 | – |
| CCn1ncc2nc(-c3ccccn3)nc(N3CCC(c4ccccn4)C3)c21 (configuration not stated) | 1200 | 2.7 | – |
| CCn1ccc2nc(-c3ccccn3)nc(N3CCC(c4ccccn4)C3)c21 (configuration not stated) | 180 | 28 | – |
| N#CC1CCN(c2nc(-c3ccccn3)nc3ccccc23)CC1 | 24000 | 2.1 | – |
| c1ccc(-c2nc(N3CCn4ccnc4C3)c3ccccc3n2)nc1 | 27000 | 1.9 | – |
| NC(=O)C1CCN(c2nc(-c3ccccn3)nc3ccccc23)C1 (configuration not stated) | 23000 | 2.2 | – |
| Cn1cc(CNc2nc(-c3ccccn3)nc3ccccc23)cn1 | 9600 | 5.2 | – |
| N#CC1CCN(c2nc(-c3ccccn3)nc3ccccc23)C1 (configuration not stated) | 7000 | 7.2 | – |
| CCn1cnc2c(N3CCC(c4ccccn4)C3)nc(-c3ccccn3)nc21 (configuration not stated) | 2700 | 2.7 | – |
| CC1CCN(c2nc(-c3ccccn3)nc3ccccc23)CC1 | 410 | – | intrinsic clearance (CLint) [2]: > 500 µL/min/mg; CLint [4]: 112 µL/min/mg; solubility kinetic [3]: 59 µg/mL (≈ 194 µM); Papp at 3 h [5]: 44.1 ×10⁻⁶ cm/s |
| c1ccc(-c2nc(N3CCc4ccccc4C3)c3ccccc3n2)nc1 | 720 | 6.6 | intrinsic clearance (CLint) [2]: 464 µL/min/mg; CLint [4]: 150 µL/min/mg; solubility kinetic [3]: 10 µg/mL (≈ 29.5 µM); Papp at 3 h [5]: 40.8 ×10⁻⁶ cm/s |
| c1ccc(-c2nc(N3CCC(c4ccccn4)C3)c3ccccc3n2)nc1 (stereo in doubt; 85-tR1) | – | – | IC50 (Trypanosoma cruzi; u2os): 1100 nM; Selectivity Index [1]: 4.2 |
| c1ccc(-c2nc(N3CCC(c4ccccn4)C3)c3ccccc3n2)nc1 (stereo in doubt; 85-tR2) | – | – | IC50 (Trypanosoma cruzi; u2os): 960 nM; Selectivity Index [1]: 6.4 |
| c1ccc(-c2nc(NCCn3ccnc3)c3ccccc3n2)nc1 | 49000 | 1 | – |

| Compound | IC50 (Trypanosoma cruzi; Trypanosoma cruzi, U2OS, 72 h) [nM] | selectivity ratio [1] | other results |
| --- | --- | --- | --- |
| CCCN(CCC)c1nc(-c2ccccn2)nc2ccccc12 | 170 | – | – |
| c1ccc(N2CCN(c3nc(-c4ccccn4)nc4ccccc34)CC2)cc1 | 430 | – | intrinsic clearance (CLint) [2]: > 500 µL/min/mg; CLint [4]: 95 µL/min/mg; solubility kinetic [3]: 15 µg/mL (≈ 40.8 µM); Papp at 3 h [5]: 29.1 ×10⁻⁶ cm/s |
| O=S(=O)(c1cccs1)N1CCc2nc(-c3ccccn3)nc(N3CCCCCC3)c2C1 | 860 | > 58 | – |
| c1ccc(-c2nc(N3CCCCCC3)c3ccccc3n2)nc1 | 100 | – | – |
| Cn1ccc2nc(-c3ccccn3)nc(N3CCC(c4ccccn4)C3)c21 (configuration not stated) | 560 | 16 | solubility kinetic [3]: 90 µg/mL (≈ 253 µM); Papp at 3 h [5]: 21.9 ×10⁻⁶ cm/s |
| c1ccc(-c2nc(N3CCCC(c4ccccn4)C3)c3ccccc3n2)nc1 (configuration not stated) | 1300 | 7.3 | – |
| Cc1ccc(Nc2nc(-c3ccccn3)nc3ccccc23)cc1 | 120 | – | – |
| c1ccc(CNc2nc(-c3ccccn3)nc3ccccc23)cc1 | 130 | 57 | – |
| c1ccc(C2CCCN(c3nc(-c4ccccn4)nc4ccccc34)C2)cc1 (configuration not stated) | 360 | 6.4 | intrinsic clearance (CLint) [2]: 318 µL/min/mg; CLint [4]: 205 µL/min/mg; solubility kinetic [3]: 0.1 µg/mL (≈ 0.273 µM); Papp at 3 h [5]: 41.6 ×10⁻⁶ cm/s |
| c1ccc(-c2nc(NCc3cccnc3)c3ccccc3n2)nc1 | 6300 | 8 | – |
| Cc1ccc(Nc2nc(-c3ccccn3)nc3ccccc23)nc1 | 100 | < 1 | – |
| Cc1ccc(Nc2nc(-c3ccccn3)nc3ccccc23)cn1 | 31000 | 1.6 | – |
| Fc1ccc(Nc2nc(-c3ccccn3)nc3ccccc23)cc1 | 1300 | – | – |
| CCn1cc2nc(-c3ccccn3)nc(N3CCC(c4ccccn4)C3)c2n1 (configuration not stated) | 100 | 2.8 | intrinsic clearance (CLint) [2]: 70 µL/min/mg; CLint [4]: < 1 µL/min/mg; solubility kinetic [3]: 94 µg/mL (≈ 253 µM); Papp at 3 h [5]: 22 ×10⁻⁶ cm/s |
| c1ccc(-c2nc(N3CCCCC3)c3ccccc3n2)nc1 | 900 | – | – |
| Cc1cccc(CNc2nc(-c3ccccn3)nc3ccccc23)n1 | 2400 | 21 | – |
| CCn1ncc2c(N3CCC(c4ccccn4)C3)nc(-c3ccccn3)nc21 (configuration not stated) | 18000 | 2.8 | – |
| OC1(c2ccccc2)CCN(c2nc(-c3ccccn3)nc3ccccc23)CC1 | 3300 | 15 | – |
| Cc1cccnc1CNc1nc(-c2ccccn2)nc2ccccc12 | 1600 | 15 | – |
| c1ccc(CN2CCN(c3nc(-c4ccccn4)nc4ccccc34)CC2)cc1 | 450 | 27 | – |

| Compound | IC50 (Trypanosoma cruzi; Trypanosoma cruzi, U2OS, 72 h) [nM] | selectivity ratio [1] | other results |
| --- | --- | --- | --- |
| c1ccc(-c2nc(Nc3ccc4[nH]ncc4c3)c3ccccc3n2)nc1 | 6200 | 3.5 | – |
| c1ccc(CCNc2nc(-c3ccccn3)nc3ccccc23)nc1 | 3400 | 14 | – |
| Cc1cccc(N2CCN(c3nc(-c4ccccn4)nc4ccccc34)CC2)n1 | 1900 | 7 | – |
| c1ccc(-c2nc(N3CCCC3c3ccccn3)c3ccccc3n2)nc1 (configuration not stated) | 1800 | 25 | – |
| c1ccc(CCNc2nc(-c3ccccn3)nc3ccccc23)cc1 | 80 | – | – |
| Fc1cccc(Nc2nc(-c3ccccn3)nc3ccccc23)c1 | 510 | 20 | – |
| Cn1ncc2nc(-c3ccccn3)nc(N3CCC(c4ccccn4)C3)c21 (configuration not stated) | 1800 | 2.9 | solubility kinetic [3]: 99 µg/mL (≈ 277 µM); Papp at 3 h [5]: 17.1 ×10⁻⁶ cm/s |
| CCn1cc2c(N3CCC(c4ccccn4)C3)nc(-c3ccccn3)nc2n1 (configuration not stated) | 1500 | 2.3 | – |
| c1ccc(-c2nc(N3CCc4ncccc4C3)c3ccccc3n2)nc1 | 9200 | 5.5 | – |
| c1ccc(-c2nc(NCc3nccs3)c3ccccc3n2)nc1 | 2700 | 19 | – |
| c1ccc(-c2nc(N3CCc4nc[nH]c4C3)c3ccccc3n2)nc1 | 21000 | 2.3 | – |
| c1ccc(-c2nc(N3CCN(c4ccccn4)CC3)c3ccccc3n2)nc1 | 3300 | 6.4 | – |
| c1ccc(CNc2nc(-c3ccccn3)nc3ccccc23)nc1 | 4400 | 11 | – |
| c1ccc(-c2nc(Nc3ccn4nccc4c3)c3ccccc3n2)nc1 | 11000 | 2.9 | – |
| CC(Nc1nc(-c2ccccn2)nc2ccccc12)c1ccccn1 (configuration not stated) | 2700 | 18 | – |
| COc1ccc(Nc2nc(-c3ccccn3)nc3ccccc23)cc1 | 1200 | – | – |
| c1ccc(-c2nc(NCCn3cnc4ccccc43)c3ccccc3n2)nc1 | 8200 | 6.1 | – |
| c1ccc(-c2nc(N3CCCC3)c3ccccc3n2)nc1 | 1100 | 8.6 | – |
| c1ccc(OC2CCN(c3nc(-c4ccccn4)nc4ccccc34)C2)cc1 (configuration not stated) | – | 6.5 | intrinsic clearance (CLint) [2]: > 500 µL/min/mg; CLint [4]: 361 µL/min/mg; solubility kinetic [3]: 7.7 µg/mL (≈ 20.9 µM); Papp at 3 h [5]: 43 ×10⁻⁶ cm/s |
